Experimental data gathered from unrelated publications.
Protocols differ between the studies behind these lines.
Target: Serine/threonine-protein kinase PLK2 (PLK2, Homo sapiens, UniProt Q9NYY3)

CCCCN(CCCC)C(=O)CN1C[C@H](c2cc(OC)c3c(c2)OCO3)[C@@H](C(=O)O)[C@@H]1CC(C)(C)CCC
remaining binding (cell-free assay, competition with immobilised ligand; 1 µM): 67.1%

CC(C)(O)[C@H]1CC[C@H](Nc2ccc3ncc(-c4cccc(C(F)(F)F)c4)n3n2)CC1
remaining activity (enzyme activity, inhibitor; 1 µM): 93.5%

CNC(=O)Nc1ccc2c(c1)[C@@]1(CC2)OC(=O)N(CC(=O)N(Cc2ccc(F)cc2)[C@@H](C)C(F)(F)F)C1=O
remaining binding (cell-free assay, competition with immobilised ligand; 1 µM): 92%

Cc1ccc(NC(=O)c2ccc(CN3CCN(C)CC3)cc2)cc1Nc1nc(-c2cccnc2)cs1
remaining signal (cell-free assay; 0.5 µM): 97.9%

O=C(Nc1cnn(-c2csc(C(=O)NC3COC3)c2)c1)Nc1c(F)cccc1Cl
remaining activity (enzyme activity, inhibitor; 5 µM): 100%

N#CCCc1ccc2c(c1)-c1[nH]c3ccc([N+](=O)[O-])cc3c1CC(=O)N2
remaining signal (cell-free assay; 0.5 µM): 99%

COc1cc2ncnc(Nc3ccc(Oc4ccccc4)c(C)c3C)c2cc1OC
inhibition (enzyme activity, inhibitor; 1 µM): 1%

CC(C)(C)c1nc2c(s1)c1nc(N)ncc1c1ccc(NS(=O)(=O)c3c(F)cccc3F)c(F)c12
remaining activity (enzyme activity, inhibitor, radiometric; 1 µM): 91%

COc1cc(-c2cn(C3CCc4c(F)cccc4N(CC(F)(F)F)C3=O)nn2)ccc1-n1cnc(C)c1 (stereo not shown)
remaining binding (cell-free assay, competition with immobilised ligand; 1 µM): 100%

CN(C)c1nccc(-c2cnc3ncccn23)n1
remaining binding (binding; 1 µM): 66%

CC(=O)C1=C(C)N(c2cccc(C(F)(F)F)c2)C(=O)N[C@@H]1c1ccc(C#N)nc1
remaining binding (cell-free assay, competition with immobilised ligand; 1 µM): 97.8%

COc1cc(Cl)c(C(=O)N[C@@H](CN[C@H]2CC[C@@H](N)CC2)Cc2ccc(C#N)cc2)cc1-c1ccc(CN[C@H](C)c2ccc(C)cc2)o1
remaining activity (enzyme activity, inhibitor; 1 µM): 96%

CNC(=O)c1cc(Oc2ccc(NC(=O)Nc3ccc(Cl)c(C(F)(F)F)c3)cc2)ccn1
inhibition (enzyme activity, inhibitor; 10 µM): 15%

COc1cccc(CNC(=O)c2nc3scc(COCc4ccc(C(=O)O)cc4)c3c(=O)[nH]2)c1
remaining binding (cell-free assay, competition with immobilised ligand; 1 µM): 56.7%

CCN(CC)CCNC(=O)c1c(C)[nH]c(/C=C2\C(=O)Nc3ccc(F)cc32)c1C
inhibition (enzyme activity, inhibitor; 10 µM): 6%

Cc1ccc(C(=O)Nc2ccc(CN3CCN(C)CC3)c(C(F)(F)F)c2)cc1C#Cc1cnc2cccnn12
remaining activity (enzyme activity, inhibitor; 23.5 nM): 94%
